Assay results published in ChEMBL document CHEMBL1155468, “Syntheses and evaluation of anticonvulsant profile and teratogenicity of novel amide derivatives of branched aliphatic carboxylic acids with 4-aminobenzensulfonamide” (J Med Chem, 2010).
Calls of active or inactive are those of the source. No cut-off for these calls is given here.

Assays:
Mus musculus [1] = assay: Neurotoxicity in CF1 albino mouse assessed as motor impairment at 100 mg/kg, ip after 0.5 hrs; type: toxicity, organism-based; parameters: dose 100 mg/kg, route intraperitoneal; settings: in vivo
Mus musculus [2] = assay: Anticonvulsant activity in CF1 albino mouse assessed as inhibition of subcutaneous pentylenetetrazole-induced seizures at 30 mg/kg, ip after 4 hrs; type: functional, organism-based; parameters: dose 30 mg/kg
Summary of the method: (§1)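 Adult male CF no. 1 albino mice (18-25 g) dosed ip with compound suspended in 0.5% methylcellulose (0.01 mL/g). Convulsant: pentylenetetrazol dissolved in 0.9% saline as a 0.85% solution for mice, given subcutaneously.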

Mus musculus [3] = assay: Teratogenic effect in SWV mouse assessed as fetuses with neural tube deffects at 522 mg/kg, ip administered on morning of day 8 of gestation; type: toxicity, organism-based; parameters: dose 522 mg/kg, route intraperitoneal; settings: in vivo
Summary of the method: (§2)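 Two-month-old nulligravid SWV females were mated overnight and checked for vaginal plugs the next morning; gestation onset was set at 10 p.m. the previous night. On gestation day 8.5, each dam received a single ip injection (0.55-2.7 mmol/kg range) or vehicle (25% aqueous Cremophor EL) at 10 μL/g body weight. Litters were scored for implants, resorptions, live and dead fetuses, and fetuses with neural tube defects.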

Mus musculus [4] = assay: Teratogenic effect in SWV mouse assessed as live fetuses at 783 mg/kg, ip administered on morning of day 8 of gestation; type: toxicity, organism-based; parameters: dose 783 mg/kg, route intraperitoneal; settings: in vivo
Summary of the method: (§3)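 SWV inbred mice: two-month-old nulligravid females mated overnight with males and checked for vaginal plugs next morning; gestation onset taken as 10 p.m. the previous night. On gestation day 8.5 each dam got one ip injection, 0.55–2.7 mmol/kg, in 25% aqueous Cremophor EL (vehicle controls dosed alike), 10 μL/g body weight. Litters and implants tallied; resorptions and live fetuses reported as counts with percentages.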

Mus musculus [5] = assay: Teratogenic effect in SWV mouse assessed as resorptions at 522 mg/kg, ip administered on morning of day 8 of gestation; type: toxicity, organism-based; parameters: dose 522 mg/kg, route intraperitoneal; settings: in vivo; summary of the method: as §3
Mus musculus [6] = assay: Anticonvulsant activity in CF1 albino mouse assessed as inhibition of maximal electroshock-induced seizures at 30 mg/kg, ip after 4 hrs; type: functional, organism-based; parameters: dose 30 mg/kg
Summary of the method: (§4)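 Test compounds suspended in 0.5% methylcellulose and given ip to adult male CF no. 1 albino mice (18-25 g) at 0.01 mL/g body weight before maximal electroshock challenge.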

Mus musculus [7] = assay: Anticonvulsant activity in CF1 albino mouse assessed as inhibition of subcutaneous pentylenetetrazole-induced seizures at 300 mg/kg, ip after 0.5 hrs; type: functional, organism-based; parameters: dose 300 mg/kg; summary of the method: as §1
Mus musculus [8] = assay: Anticonvulsant activity in CF1 albino mouse assessed as inhibition of subcutaneous pentylenetetrazole-induced seizures at 30 mg/kg, ip after 0.5 hrs; type: functional, organism-based; parameters: dose 30 mg/kg; summary of the method: as §1
Rattus norvegicus [9] = assay: Anticonvulsant activity in Sprague-Dawley rat assessed as inhibition of maximal electroshock-induced seizures at 30 mg/kg, po after 15 mins
Mus musculus [10] = assay: Teratogenic effect in SWV mouse assessed as resorptions at 316 mg/kg, ip administered on morning of day 8 of gestation; type: toxicity, organism-based; parameters: dose 316 mg/kg, route intraperitoneal; settings: in vivo; summary of the method: as §3
Mus musculus [11] = assay: Teratogenic effect in SWV mouse assessed as resorptions at 159 mg/kg, ip administered on morning of day 8 of gestation; type: toxicity, organism-based; parameters: dose 159 mg/kg, route intraperitoneal; settings: in vivo; summary of the method: as §3
Mus musculus [12] = assay: Neurotoxicity in CF1 albino mouse assessed as motor impairment at 30 mg/kg, ip after 0.5 hrs; type: toxicity, organism-based; parameters: dose 30 mg/kg, route intraperitoneal; settings: in vivo
Mus musculus [13] = assay: Anticonvulsant activity in CF1 albino mouse assessed as inhibition of maximal electroshock-induced seizures at 100 mg/kg, ip after 4 hrs; type: functional, organism-based; parameters: dose 100 mg/kg; summary of the method: as §4
Mus musculus [14] = assay: Anticonvulsant activity in CF1 albino mouse assessed as inhibition of subcutaneous pentylenetetrazole-induced seizures at 100 mg/kg, ip after 4 hrs; type: functional, organism-based; parameters: dose 100 mg/kg; summary of the method: as §1
Mus musculus [15] = assay: Teratogenic effect in SWV mouse assessed as resorptions at 783 mg/kg, ip administered on morning of day 8 of gestation; type: toxicity, organism-based; parameters: dose 783 mg/kg, route intraperitoneal; settings: in vivo; summary of the method: as §3
Rattus norvegicus [16] = assay: Anticonvulsant activity in Sprague-Dawley rat assessed as inhibition of maximal electroshock-induced seizures at 30 mg/kg, po after 1 hr
Mus musculus [17] = assay: Teratogenic effect in SWV mouse assessed as live fetuses at 316 mg/kg, ip administered on morning of day 8 of gestation; type: toxicity, organism-based; parameters: dose 316 mg/kg, route intraperitoneal; settings: in vivo; summary of the method: as §3
Mus musculus [18] = assay: Teratogenic effect in SWV mouse assessed as live fetuses at 159 mg/kg, ip administered on morning of day 8 of gestation; type: toxicity, organism-based; parameters: dose 159 mg/kg, route intraperitoneal; settings: in vivo; summary of the method: as §2
Rattus norvegicus [19] = assay: Anticonvulsant activity in Sprague-Dawley rat assessed as inhibition of maximal electroshock-induced seizures at 30 mg/kg, po after 4 hrs
Mus musculus [20] = assay: Neurotoxicity in CF1 albino mouse assessed as motor impairment at 300 mg/kg, ip after 0.5 hrs; type: toxicity, organism-based; parameters: dose 300 mg/kg, route intraperitoneal; settings: in vivo
Mus musculus [21] = assay: Anticonvulsant activity in CF1 albino mouse assessed as inhibition of maximal electroshock-induced seizures at 100 mg/kg, ip after 0.5 hrs; type: functional, organism-based; parameters: dose 100 mg/kg; summary of the method: as §4
Mus musculus [22] = assay: Anticonvulsant activity in CF1 albino mouse assessed as inhibition of subcutaneous pentylenetetrazole-induced seizures at 300 mg/kg, ip after 4 hrs; type: functional, organism-based; parameters: dose 300 mg/kg; summary of the method: as §1
Mus musculus [23] = assay: Teratogenic effect in SWV mouse assessed as dead fetuses at 522 mg/kg, ip administered on morning of day 8 of gestation; type: toxicity, organism-based; parameters: dose 522 mg/kg, route intraperitoneal; settings: in vivo
Summary of the method: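 Inbred SWV mice, which are susceptible to VPA-induced neural tube defects. Two-month-old nulligravid females were mated overnight and checked for vaginal plugs next morning; gestation onset was taken as 10 p.m. the prior night. On gestation day 8.5, each dam received a single ip dose (range 0.55-2.7 mmol/kg) in 25% aqueous Cremophor EL at 10 μL/g. Dead fetuses were counted per implants.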

Mus musculus [24] = assay: Teratogenic effect in SWV mouse assessed as live fetuses at 522 mg/kg, ip administered on morning of day 8 of gestation; type: toxicity, organism-based; parameters: dose 522 mg/kg, route intraperitoneal; settings: in vivo; summary of the method: as §3
Mus musculus [25] = assay: Anticonvulsant activity in CF1 albino mouse assessed as inhibition of subcutaneous pentylenetetrazole-induced seizures at 100 mg/kg, ip after 0.5 hrs; type: functional, organism-based; parameters: dose 100 mg/kg; summary of the method: as §1
Mus musculus [26] = assay: Neurotoxicity in CF1 albino mouse assessed as motor impairment at 100 mg/kg, ip after 4 hrs; type: toxicity, organism-based; parameters: dose 100 mg/kg, route intraperitoneal; settings: in vivo
Mus musculus [27] = assay: Neurotoxicity in CF1 albino mouse assessed as motor impairment at 300 mg/kg, ip after 4 hrs; type: toxicity, organism-based; parameters: dose 300 mg/kg, route intraperitoneal; settings: in vivo
Mus musculus [28] = assay: Anticonvulsant activity in CF1 albino mouse assessed as inhibition of maximal electroshock-induced seizures at 300 mg/kg, ip after 4 hrs; type: functional, organism-based; parameters: dose 300 mg/kg; summary of the method: as §4
Mus musculus [29] = assay: Neurotoxicity in CF1 albino mouse assessed as motor impairment at 30 mg/kg, ip after 4 hrs; type: toxicity, organism-based; parameters: dose 30 mg/kg, route intraperitoneal; settings: in vivo
Mus musculus [30] = assay: Anticonvulsant activity in CF1 albino mouse assessed as inhibition of maximal electroshock-induced seizures at 300 mg/kg, ip after 0.5 hrs; type: functional, organism-based; parameters: dose 300 mg/kg; summary of the method: as §4
Rattus norvegicus [31] = assay: Anticonvulsant activity in Sprague-Dawley rat assessed as inhibition of maximal electroshock-induced seizures at 30 mg/kg, po after 30 mins
Mus musculus [32] = assay: Anticonvulsant activity in CF1 albino mouse assessed as inhibition of maximal electroshock-induced seizures at 30 mg/kg, ip after 0.5 hrs; type: functional, organism-based; parameters: dose 30 mg/kg; summary of the method: as §4
Mus musculus [33] = assay: Teratogenic effect in SWV mouse assessed as live fetuses at 301 mg/kg, ip administered on morning of day 8 of gestation; type: toxicity, organism-based; parameters: dose 301 mg/kg, route intraperitoneal; settings: in vivo; summary of the method: as §2
Mus musculus [34] = assay: Teratogenic effect in SWV mouse assessed as dead fetuses at 91 mg/kg, ip administered on morning of day 8 of gestation; type: toxicity, organism-based; parameters: dose 91 mg/kg, route intraperitoneal; settings: in vivo
Mus musculus [35] = assay: Teratogenic effect in SWV mouse assessed as fetuses with neural tube deffects at 301 mg/kg, ip administered on morning of day 8 of gestation; type: toxicity, organism-based; parameters: dose 301 mg/kg, route intraperitoneal; settings: in vivo
Mus musculus [36] = assay: Teratogenic effect in SWV mouse assessed as dead fetuses at 452 mg/kg, ip administered on morning of day 8 of gestation; type: toxicity, organism-based; parameters: dose 452 mg/kg, route intraperitoneal; settings: in vivo
Mus musculus [37] = assay: Teratogenic effect in SWV mouse assessed as dead fetuses at 301 mg/kg, ip administered on morning of day 8 of gestation; type: toxicity, organism-based; parameters: dose 301 mg/kg, route intraperitoneal; settings: in vivo
Mus musculus [38] = assay: Teratogenic effect in SWV mouse assessed as resorptions at 181 mg/kg, ip administered on morning of day 8 of gestation; type: toxicity, organism-based; parameters: dose 181 mg/kg, route intraperitoneal; settings: in vivo
Mus musculus [39] = assay: Teratogenic effect in SWV mouse assessed as resorptions at 452 mg/kg, ip administered on morning of day 8 of gestation; type: toxicity, organism-based; parameters: dose 452 mg/kg, route intraperitoneal; settings: in vivo
Mus musculus [40] = assay: Teratogenic effect in SWV mouse assessed as resorptions at 301 mg/kg, ip administered on morning of day 8 of gestation; type: toxicity, organism-based; parameters: dose 301 mg/kg, route intraperitoneal; settings: in vivo
Mus musculus [41] = assay: Teratogenic effect in SWV mouse assessed as live fetuses at 91 mg/kg, ip administered on morning of day 8 of gestation; type: toxicity, organism-based; parameters: dose 91 mg/kg, route intraperitoneal; settings: in vivo
Mus musculus [42] = assay: Teratogenic effect in SWV mouse assessed as resorptions at 91 mg/kg, ip administered on morning of day 8 of gestation; type: toxicity, organism-based; parameters: dose 91 mg/kg, route intraperitoneal; settings: in vivo
Mus musculus [43] = assay: Teratogenic effect in SWV mouse assessed as live fetuses at 452 mg/kg, ip administered on morning of day 8 of gestation; type: toxicity, organism-based; parameters: dose 452 mg/kg, route intraperitoneal; settings: in vivo

| SMILES | Activity (Mus musculus [1]) | Activity (Mus musculus [2]) | Activity (Mus musculus [6]) | Activity (Mus musculus [7]) | Activity (Mus musculus [8]) | Activity (Mus musculus [12]) | Activity (Mus musculus [13]) | Activity (Mus musculus [14]) | Activity (Mus musculus [20]) | Activity (Mus musculus [21]) | Activity (Mus musculus [22]) | Activity (Mus musculus [25]) | Activity (Mus musculus [26]) | Activity (Mus musculus [27]) | Activity (Mus musculus [28]) | Activity (Mus musculus [29]) | Activity (Mus musculus [30]) | Activity (Mus musculus [32]) | also measured |
| --- | --- | --- | --- | --- | --- | --- | --- | --- | --- | --- | --- | --- | --- | --- | --- | --- | --- | --- | --- |
| NS(=O)(=O)c1ccc(NC(=O)Cc2ccccc2)cc1 | Non-toxic | inactive | inactive | inactive | inactive | Non-toxic | Active | inactive | Non-toxic | Active | inactive | inactive | Non-toxic | Non-toxic | Active | Non-toxic | Active | inactive | Activity (Mus musculus [3]): 3%; Activity (Mus musculus [4]): 16.7%; Activity (Mus musculus [5]): 34.5%; Activity (Rattus norvegicus [9]): inactive; Activity (Mus musculus [10]): 3.6%; Activity (Mus musculus [11]): 6.2%; Activity (Mus musculus [15]): 83.3%; Activity (Rattus norvegicus [16]): Active; Activity (Mus musculus [17]): 96.4%; Activity (Mus musculus [18]): 93.8%; Activity (Rattus norvegicus [19]): Active; Activity (Mus musculus [23]): 1.8%; Activity (Mus musculus [24]): 63.7%; Activity (Rattus norvegicus [31]): inactive |
| CCCC(CCC)C(=O)O [VALPROIC ACID] | Non-toxic | inactive | inactive | Active | inactive | Non-toxic | inactive | inactive | Toxic | inactive | inactive | inactive | Non-toxic | Non-toxic | inactive | Non-toxic | Active | inactive | Activity (Mus musculus [33]): 86.4%; Activity (Mus musculus [34]): 0.7%; Activity (Mus musculus [35]): 1.5%; Activity (Mus musculus [36]): 0.6%; Activity (Mus musculus [37]): 2.6%; Activity (Mus musculus [38]): 7.7%; Activity (Mus musculus [39]): 11.3%; Activity (Mus musculus [40]): 11%; Activity (Mus musculus [41]): 93.6%; Activity (Mus musculus [42]): 5.7%; Activity (Mus musculus [43]): 88.1% |
